Source: paper PMC7677148 (European Journal of Drug Metabolism and Pharmacokinetics, 2020)
Like-named read-outs stand apart in the source and are kept apart here.

Key:
OATP2B1 = target: T1, OATP2B1 (Homo sapiens, UniProt O94956); test: OATP2B1 inhibition assay; type: cell-based
T1 sequence (O94956 1-709): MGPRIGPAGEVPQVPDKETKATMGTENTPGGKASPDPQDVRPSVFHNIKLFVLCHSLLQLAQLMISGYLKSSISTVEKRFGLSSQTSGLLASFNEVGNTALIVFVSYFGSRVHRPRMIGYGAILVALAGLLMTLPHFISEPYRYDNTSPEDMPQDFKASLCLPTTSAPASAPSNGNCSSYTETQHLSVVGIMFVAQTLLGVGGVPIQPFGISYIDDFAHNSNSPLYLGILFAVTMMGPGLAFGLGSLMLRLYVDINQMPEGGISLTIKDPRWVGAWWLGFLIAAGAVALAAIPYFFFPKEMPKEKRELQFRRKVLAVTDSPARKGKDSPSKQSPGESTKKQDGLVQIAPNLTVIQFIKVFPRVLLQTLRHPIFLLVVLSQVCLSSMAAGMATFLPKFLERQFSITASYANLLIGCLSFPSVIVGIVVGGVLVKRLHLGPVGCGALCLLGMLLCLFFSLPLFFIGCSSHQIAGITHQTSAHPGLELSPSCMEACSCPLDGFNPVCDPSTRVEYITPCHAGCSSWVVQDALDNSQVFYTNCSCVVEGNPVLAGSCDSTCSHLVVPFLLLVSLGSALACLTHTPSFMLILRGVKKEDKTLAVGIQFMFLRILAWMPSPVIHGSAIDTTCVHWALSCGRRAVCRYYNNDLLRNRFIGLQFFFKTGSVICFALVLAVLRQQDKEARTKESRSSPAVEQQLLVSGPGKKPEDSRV
Summary of the method: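 HEK293 cells with tetracycline-inducible OATP2B1, grown in DMEM/Ham's F12/10% FCS and induced with 1 µg/ml tetracycline 72 h before assay. Substrate 1 µM DBF ± test compound (0.1–100 µM, in PBS/2% FCS), 10 min at 37 °C. After washing, median intracellular fluorescence read by flow cytometry. Normalised to non-induced cells. 8 replicates/concentration, 3–5 experiments. IC50 from four-parameter fit. Naringin control inhibitor.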

OATP1B1 [1] = target: T2, OATP1B1 (Homo sapiens, UniProt Q9Y6L6); test: OATP1B1 inhibition assay; type: cell-based
T2 sequence (Q9Y6L6 1-691): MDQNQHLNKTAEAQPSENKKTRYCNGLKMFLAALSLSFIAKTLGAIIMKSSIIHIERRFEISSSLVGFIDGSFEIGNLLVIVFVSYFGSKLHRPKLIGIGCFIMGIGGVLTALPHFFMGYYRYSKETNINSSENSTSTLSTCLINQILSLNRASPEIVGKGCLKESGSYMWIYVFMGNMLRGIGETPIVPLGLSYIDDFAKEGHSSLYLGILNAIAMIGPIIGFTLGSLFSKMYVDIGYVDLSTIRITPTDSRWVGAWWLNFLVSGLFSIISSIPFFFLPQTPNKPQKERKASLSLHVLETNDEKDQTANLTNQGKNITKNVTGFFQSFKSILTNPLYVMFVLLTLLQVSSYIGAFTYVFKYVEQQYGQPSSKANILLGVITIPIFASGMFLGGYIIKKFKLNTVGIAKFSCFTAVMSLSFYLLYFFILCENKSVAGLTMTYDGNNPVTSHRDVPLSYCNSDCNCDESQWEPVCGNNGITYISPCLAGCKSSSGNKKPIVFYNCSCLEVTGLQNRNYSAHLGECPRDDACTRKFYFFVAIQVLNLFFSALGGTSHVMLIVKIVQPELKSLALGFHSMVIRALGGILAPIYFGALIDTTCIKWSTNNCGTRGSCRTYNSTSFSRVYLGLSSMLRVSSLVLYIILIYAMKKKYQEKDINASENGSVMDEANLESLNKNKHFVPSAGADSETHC
Summary of the method: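 Stably transfected OATP1B1- or OATP1B3-HEK293 cells and empty-vector HEK293 control, grown in DMEM/10% FCS with G418. Cells exposed 10 min at 37 °C to 2.5 µM 8-FcA ± test compound (0.1–100 µM, in PBS/2% FCS). After washing, median intracellular fluorescence read by flow cytometry (30,000 cells, viable gate). With/without-inhibitor ratio normalised to control line. 8 replicates/concentration, 3–5 experiments. Four-parameter fit gives IC50. Rifampicin control.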

OATP1B3 [2] = target: T3, OATP1B3 (Homo sapiens, UniProt Q9NPD5); test: OATP1B3 inhibition assay; type: cell-based
T3 sequence (Q9NPD5 1-702): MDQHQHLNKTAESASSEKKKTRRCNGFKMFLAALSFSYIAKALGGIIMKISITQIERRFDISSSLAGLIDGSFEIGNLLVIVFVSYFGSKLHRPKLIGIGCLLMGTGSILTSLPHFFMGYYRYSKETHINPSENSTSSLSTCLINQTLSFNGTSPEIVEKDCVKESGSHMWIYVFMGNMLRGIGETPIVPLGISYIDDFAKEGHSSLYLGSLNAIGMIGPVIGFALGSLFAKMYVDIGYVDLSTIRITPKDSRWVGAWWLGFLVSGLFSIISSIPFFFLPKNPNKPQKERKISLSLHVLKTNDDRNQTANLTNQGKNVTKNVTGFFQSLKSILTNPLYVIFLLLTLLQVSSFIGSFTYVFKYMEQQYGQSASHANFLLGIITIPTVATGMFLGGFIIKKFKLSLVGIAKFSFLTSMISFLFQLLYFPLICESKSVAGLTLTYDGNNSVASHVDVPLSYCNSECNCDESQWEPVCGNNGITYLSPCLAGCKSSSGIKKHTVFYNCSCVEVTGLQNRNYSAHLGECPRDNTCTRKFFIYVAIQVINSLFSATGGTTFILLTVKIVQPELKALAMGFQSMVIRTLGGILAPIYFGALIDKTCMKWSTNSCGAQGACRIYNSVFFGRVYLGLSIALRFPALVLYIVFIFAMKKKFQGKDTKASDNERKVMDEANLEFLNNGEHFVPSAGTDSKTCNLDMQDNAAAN

[3] = rats; cited from earlier work
OATP1B3 [4] = target: T3, OATP1B3; conditions: read-out: OATP1B3 IC50; control inhibitor; 8-FcA uptake; cited from earlier work
OATP1B1 [5] = target: T2, OATP1B1; conditions: read-out: OATP1B1 IC50; control inhibitor; 8-FcA uptake; cited from earlier work

Row | SMILES | IC50 (OATP2B1) [µM] | IC50 (OATP1B1 [1]) [µM] | IC50 (OATP1B3 [2]) [µM] | bioavailability [3] [%] | IC50 (OATP1B3 [4]) [µM] | IC50 (OATP1B1 [5]) [µM] | potency for OATP1B3 relative to rifampicin (OATP1B3 [2]; comparison of IC50 values)
1 | C[C@@H]1O[C@@H](O[C@H]2[C@H](Oc3cc(O)c4c(c3)O[C@H](c3ccc(O)cc3)CC4=O)O[C@H](CO)[C@@H](O)[C@@H]2O)[C@H](O)[C@H](O)[C@H]1O [Naringin, naringin, reference compound] | 6.9 ± 1.4 | > 100 | > 100 |  |  |  | 
2 | C[C@@H]1O[C@@H](OC[C@H]2O[C@@H](Oc3cc(O)c4c(c3)O[C@H](c3ccc(O)cc3)CC4=O)[C@H](O)[C@@H](O)[C@@H]2O)[C@H](O)[C@H](O)[C@H]1O [Narirutin, narirutin] | 14.2 ± 3.5 | > 100 | > 100 |  |  |  | 
3 | COc1ccc(-c2cc(=O)c3c(OC)c(OC)c(OC)c(OC)c3o2)cc1OC [Nobiletin, nobiletin] | 1.6 ± 0.4 | 2.1 ± 0.7 | 6.6 ± 0.4 | 36 |  |  | 
4 | CO[C@H]1/C=C/O[C@@]2(C)Oc3c(C)c(O)c4c(O)c(c(/C=N/N5CCN(C)CC5)c(O)c4c3C2=O)NC(=O)/C(C)=C\C=C\[C@H](C)[C@H](O)[C@@H](C)[C@@H](O)[C@@H](C)[C@H](OC(C)=O)[C@@H]1C [Rifampicin, rifampicin] |  |  |  |  | ~2 | ~2 | 
5 | COc1ccc(-c2cc(=O)c3c(OC)c(OC)c(OC)cc3o2)cc1OC [Sinensetin, sinensetin] | 5.4 ± 0.6 | 8 ± 2.6 | 21.1 ± 3.4 |  |  |  | about ten times lower
6 | COc1ccc(-c2cc(=O)c3c(OC)c(OC)c(OC)c(OC)c3o2)cc1 [Tangeretin, tangeretin] | 1.6 ± 0.8 | 4.8 ± 1.7 | 5.6 ± 1 | 27 |  |  | 
